Test results reported in ChEMBL document CHEMBL4382221, “First-in-class DAPK1/CSF1R dual inhibitors: Discovery of 3,5-dimethoxy-N-(4-(4-methoxyphenoxy)-2-((6-morpholinopyridin-3-yl)amino)pyrimidin-5-yl)benzamide as a potential anti-tauopathies agent” (Eur J Med Chem, 2019).
pIC50, pKi: −log10 of the molar value. Active and inactive are the calls of the source. No cut-off for these calls is given here.

How the values were obtained:
[1] = target: T1, Death-associated protein kinase 1 (Homo sapiens, UniProt P53355); test: Inhibition of DAPK1 in HEK293 tau-BiFC cells assessed as reduction in forskolin-induced tau aggregation at 50 uM after 48 hrs by Hoechst staining based HCS analysis; assay type: cell-based
Outline: (§1)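 HEK293 cells expressing tau-BiFC were exposed to compounds at 50, 10 and 1 μM with forskolin (30 μM) as the tau aggregation activator for 48 h. BiFC fluorescence intensity was quantified as the read-out. Data are mean ± SD.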
Target sequence in this assay (P53355 whole entry, looked up): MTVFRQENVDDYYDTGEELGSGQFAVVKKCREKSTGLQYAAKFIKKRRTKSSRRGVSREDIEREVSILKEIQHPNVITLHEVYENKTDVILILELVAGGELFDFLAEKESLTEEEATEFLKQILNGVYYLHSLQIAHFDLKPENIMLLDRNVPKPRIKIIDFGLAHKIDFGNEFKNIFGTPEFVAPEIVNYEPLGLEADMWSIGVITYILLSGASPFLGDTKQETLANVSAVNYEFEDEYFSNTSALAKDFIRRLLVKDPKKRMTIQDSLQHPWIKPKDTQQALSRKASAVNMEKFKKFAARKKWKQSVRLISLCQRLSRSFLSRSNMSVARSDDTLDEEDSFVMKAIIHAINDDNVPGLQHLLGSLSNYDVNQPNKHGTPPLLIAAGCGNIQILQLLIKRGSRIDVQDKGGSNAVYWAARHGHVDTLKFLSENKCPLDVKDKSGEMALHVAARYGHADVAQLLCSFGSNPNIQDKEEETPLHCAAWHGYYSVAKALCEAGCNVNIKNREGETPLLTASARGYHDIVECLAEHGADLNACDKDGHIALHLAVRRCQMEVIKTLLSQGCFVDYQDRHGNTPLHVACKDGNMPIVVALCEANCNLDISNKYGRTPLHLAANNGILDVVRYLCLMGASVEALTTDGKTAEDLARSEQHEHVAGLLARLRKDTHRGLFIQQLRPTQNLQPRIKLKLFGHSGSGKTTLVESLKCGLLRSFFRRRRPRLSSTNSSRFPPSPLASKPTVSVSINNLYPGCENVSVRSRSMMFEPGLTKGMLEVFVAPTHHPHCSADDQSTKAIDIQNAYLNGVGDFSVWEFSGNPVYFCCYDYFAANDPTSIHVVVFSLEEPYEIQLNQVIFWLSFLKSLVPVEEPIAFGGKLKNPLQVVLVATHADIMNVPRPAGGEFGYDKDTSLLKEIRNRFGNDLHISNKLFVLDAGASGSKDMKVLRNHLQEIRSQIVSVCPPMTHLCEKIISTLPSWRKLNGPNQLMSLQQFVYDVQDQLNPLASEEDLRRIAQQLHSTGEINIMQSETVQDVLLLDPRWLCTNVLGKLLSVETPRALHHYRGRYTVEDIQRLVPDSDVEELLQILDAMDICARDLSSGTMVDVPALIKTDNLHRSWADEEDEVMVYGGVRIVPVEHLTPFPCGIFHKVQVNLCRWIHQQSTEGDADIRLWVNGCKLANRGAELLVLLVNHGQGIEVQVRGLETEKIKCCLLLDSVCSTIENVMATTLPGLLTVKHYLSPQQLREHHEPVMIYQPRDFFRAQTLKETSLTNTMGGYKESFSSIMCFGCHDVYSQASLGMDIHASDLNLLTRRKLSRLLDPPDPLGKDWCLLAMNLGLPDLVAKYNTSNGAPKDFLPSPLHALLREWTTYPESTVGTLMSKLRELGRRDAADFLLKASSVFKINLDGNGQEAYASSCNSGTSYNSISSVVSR

[2] = target: T1, Death-associated protein kinase 1; test: Inhibition of DAPK1 in HEK293 tau-BiFC cells assessed as reduction in forskolin-induced tau aggregation at 10 uM after 48 hrs by Hoechst staining based HCS analysis; assay type: cell-based; outline: as §1
Target sequence in this assay (P53355 whole entry, looked up): as above

[3] = target: T2, Macrophage colony-stimulating factor 1 receptor (Homo sapiens, UniProt P07333); test: Inhibition of human CSF1R using poly[Glu:Tyr] (4:1) as substrate after 120 mins in presence of 10 uM [gamma-33P]-ATP by filtration method
T2 sequence (P07333 whole entry): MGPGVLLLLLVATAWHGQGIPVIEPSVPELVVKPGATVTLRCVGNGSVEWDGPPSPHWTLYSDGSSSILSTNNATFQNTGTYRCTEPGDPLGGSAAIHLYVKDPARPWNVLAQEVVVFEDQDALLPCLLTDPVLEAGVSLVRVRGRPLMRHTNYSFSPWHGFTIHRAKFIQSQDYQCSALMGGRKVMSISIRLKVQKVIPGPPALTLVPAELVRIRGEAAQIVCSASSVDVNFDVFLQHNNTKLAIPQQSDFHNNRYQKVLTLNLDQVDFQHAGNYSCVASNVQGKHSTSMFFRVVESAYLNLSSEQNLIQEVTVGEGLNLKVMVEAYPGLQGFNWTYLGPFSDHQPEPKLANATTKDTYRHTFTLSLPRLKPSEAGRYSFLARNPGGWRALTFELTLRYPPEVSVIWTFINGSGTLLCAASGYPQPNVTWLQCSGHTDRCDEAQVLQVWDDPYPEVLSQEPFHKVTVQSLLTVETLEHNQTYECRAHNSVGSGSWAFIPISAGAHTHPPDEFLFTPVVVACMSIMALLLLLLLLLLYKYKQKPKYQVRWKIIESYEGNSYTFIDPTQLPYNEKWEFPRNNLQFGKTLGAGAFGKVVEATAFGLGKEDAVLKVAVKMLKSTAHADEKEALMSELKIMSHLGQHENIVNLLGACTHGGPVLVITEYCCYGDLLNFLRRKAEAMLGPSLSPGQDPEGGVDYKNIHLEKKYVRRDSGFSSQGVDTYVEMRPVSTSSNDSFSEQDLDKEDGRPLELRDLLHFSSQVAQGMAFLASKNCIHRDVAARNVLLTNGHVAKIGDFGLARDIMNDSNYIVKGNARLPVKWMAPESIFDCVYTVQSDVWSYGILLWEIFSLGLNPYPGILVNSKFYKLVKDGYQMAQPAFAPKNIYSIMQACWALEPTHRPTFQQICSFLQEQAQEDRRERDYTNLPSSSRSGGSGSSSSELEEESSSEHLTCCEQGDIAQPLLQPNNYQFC
Outline: (§2)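 Radiometric HotSpot assay with direct measurement of phosphorylated substrate at 10 μM ATP. IC50 was taken from a duplicate 10-dose series, 3-fold dilutions starting at 20 μM, reported as mean.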

[4] = target: T1, Death-associated protein kinase 1; test: Inhibition of human DAPK1 (1 to 363 residues) at 20 uM using KKLNRTLSFAEPG as substrate after 120 mins in presence of 10 uM [gamma-33P]-ATP by filtration method relative to control
Outline: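 Radiometric HotSpot kinase assay with 10 μM ATP. Compound tested at a single 20 μM concentration, reported as mean % inhibition from two independent experiments.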
Target sequence in this assay (P53355 whole entry, looked up): as the sequence (P53355 whole entry, looked up) above

[5] = target: T2, Macrophage colony-stimulating factor 1 receptor; test: Inhibition of human CSF1R at 10 uM using poly[Glu:Tyr] (4:1) as substrate after 120 mins in presence of 10 uM [gamma-33P]-ATP by filtration method relative to control
Outline: (§3)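 Radiometric HotSpot assay measuring substrate phosphorylation directly, with 10 μM ATP. Single-dose screen at 10 μM in duplicate, reported as mean % inhibition from two independent experiments.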

BV-2 = test: Anti-neuroinflammatory activity in mouse BV2 cells assessed as inhibition of LPS-stimulated NO production at 10 uM preincubated for 1 hr followed by LPS stimulation for 23 hrs by Griess reagent based assay relative to control; assay type: functional
Outline: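 Mouse BV-2 microglia were stimulated with LPS, with or without compound at 10 μM, and NO production was measured. Values are means ± SD of five independent experiments.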

[6] = target: T1, Death-associated protein kinase 1; test: Inhibition of human DAPK1 (1 to 363 residues) using KKLNRTLSFAEPG as substrate after 120 mins in presence of 10 uM [gamma-33P]-ATP by filtration method; outline: as §2
Target sequence in this assay (P53355 whole entry): as the sequence (P53355 whole entry, looked up) above

[7] = target: T1, Death-associated protein kinase 1; test: Inhibition of human DAPK1 (1 to 363 residues) at 10 uM using KKLNRTLSFAEPG as substrate after 120 mins in presence of 10 uM [gamma-33P]-ATP by filtration method relative to control; outline: as §3
Target sequence in this assay (P53355 whole entry, looked up): as above

[8] = target: T1, Death-associated protein kinase 1; test: Inhibition of DAPK1 in HEK293 tau-BiFC cells assessed as reduction in forskolin-induced tau aggregation at 1 to 50 uM after 48 hrs by Hoechst staining based HCS analysis; assay type: cell-based; outline: as §1
Target sequence in this assay (P53355 whole entry, looked up): as above

[9] = Effective permeability of the compound at 50 uM after 4 hrs by PAMPA; assay type: ADME; conditions: read-out: Peff
Outline: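 Parallel artificial membrane permeability assay across a BBB-PAMPA lipid membrane, reporting effective permeability (Pe) in 10^-6 cm/sec. […] Pe above 0.4 was taken as highly permeable, and above 10 as highly CNS bioavailable.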

[10] = target: Calcium/calmodulin-dependent protein kinase type II subunit alpha (Homo sapiens) (UniProt Q9UQM7); test: Inhibition of human CAMK2a at 10 uM using KKALRRQETVDAL as substrate after 120 mins [gamma-33P]-ATP by filtration method
Outline: (§4)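 Radiometric kinase selectivity panel of 47 kinases, with compound at 10 μM. Data are means ± SD of two independent experiments.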

[11] = Cytotoxicity against LPS-stimulated mouse BV2 cells assessed as cell viability at 10 uM after 24 hrs by MTT assay relative to control; assay type: cell-based, BV-2; conditions: read-out: Activity
Outline: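 BV-2 cell viability was measured in the presence of compound together with LPS and expressed relative to control. Values are means ± SD of five independent experiments.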

[12] = target: T1, Death-associated protein kinase 1; test: Inhibition of human DAPK1 (1 to 363 residues) using KKLNRTLSFAEPG as substrate after 120 mins in presence of 100 uM [gamma-33P]-ATP by filtration method
Outline: (§5)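 Dose-response curves were run at 1, 10 and 100 μM ATP, giving an IC50 at each ATP level; Ki was calculated.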
Target sequence in this assay (P53355 whole entry): as the sequence (P53355 whole entry, looked up) above

[13] = target: Proto-oncogene tyrosine-protein kinase Src (Homo sapiens) (UniProt P12931); test: Inhibition of human c-SRC at 10 uM using poly[Glu:Tyr] (4:1) as substrate after 120 mins [gamma-33P]-ATP by filtration method; outline: as §4
[14] = target: T1, Death-associated protein kinase 1; test: Inhibition of human DAPK1 (1 to 363 residues) using KKLNRTLSFAEPG as substrate after 120 mins [gamma-33P]-ATP by filtration method; outline: as §2
Target sequence in this assay (P53355 whole entry): as the sequence (P53355 whole entry, looked up) above

[15] = target: T2, Macrophage colony-stimulating factor 1 receptor; test: Inhibition of human CSF1R using poly[Glu:Tyr] (4:1) as substrate after 120 mins in presence of 100 uM [gamma-33P]-ATP by filtration method
Outline: (§6)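 CSF1R radiometric kinase assay with dose-response curves at 1, 10 and 100 μM ATP. IC50 was calculated at each ATP concentration, and Ki was derived.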

[16] = target: T3, Serine/threonine-protein kinase 17A (Homo sapiens) (UniProt Q9UEE5); test: Inhibition of human DRAK1 at 10 uM using KKLNRTLSFAEPG as substrate after 120 mins [gamma-33P]-ATP by filtration method; outline: as §4
T3 sequence (whole entry): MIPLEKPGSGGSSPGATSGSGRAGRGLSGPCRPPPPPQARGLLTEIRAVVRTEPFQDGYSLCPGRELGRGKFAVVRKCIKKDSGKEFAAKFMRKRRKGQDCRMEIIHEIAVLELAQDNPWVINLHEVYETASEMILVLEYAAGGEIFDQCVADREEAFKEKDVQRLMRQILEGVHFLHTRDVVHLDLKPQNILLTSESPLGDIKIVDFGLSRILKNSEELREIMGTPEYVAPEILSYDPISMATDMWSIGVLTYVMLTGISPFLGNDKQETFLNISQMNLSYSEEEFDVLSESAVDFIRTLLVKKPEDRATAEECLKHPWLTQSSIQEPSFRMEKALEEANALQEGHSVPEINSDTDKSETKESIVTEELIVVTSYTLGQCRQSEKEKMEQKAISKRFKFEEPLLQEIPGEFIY

[17] = target: Death-associated protein kinase 2 (Homo sapiens) (UniProt Q9UIK4); test: Inhibition of human DAPK2 at 10 uM using KKLNRTLSFAEPG as substrate after 120 mins [gamma-33P]-ATP by filtration method; outline: as §4
[18] = target: Tyrosine-protein kinase Lyn (Homo sapiens) (UniProt P07948); test: Inhibition of human LYN at 10 uM using poly[Glu:Tyr] (4:1) as substrate after 120 mins [gamma-33P]-ATP by filtration method; outline: as §4
[19] = target: T2, Macrophage colony-stimulating factor 1 receptor; test: Inhibition of human CSF1R using poly[Glu:Tyr] (4:1) as substrate after 120 mins in presence of [gamma-33P]-ATP by filtration method
[20] = target: T1, Death-associated protein kinase 1; test: Inhibition of DAPK1 in HEK293 tau-BiFC cells assessed as reduction in forskolin-induced tau aggregation at 16 uM after 48 hrs by Hoechst staining based HCS analysis relative to control; assay type: cell-based
Outline: (§7)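 HEK293 tau-BiFC cells were given forskolin (30 μM) and compound in a 5-dose series (1, 2, 4, 8, 16 μM) for 48 h. BiFC fluorescence was quantified and a cellular IC50 was derived from the series.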
Target sequence in this assay (P53355 whole entry, looked up): as the sequence (P53355 whole entry, looked up) above

[21] = target: T1, Death-associated protein kinase 1; test: Inhibition of DAPK1 in HEK293 tau-BiFC cells assessed as reduction in forskolin-induced tau aggregation after 48 hrs by Hoechst staining based HCS analysis; assay type: cell-based; outline: as §7
Target sequence in this assay (P53355 whole entry): as the sequence (P53355 whole entry, looked up) above

[22] = target: Platelet-derived growth factor receptor beta (Homo sapiens) (UniProt P09619); test: Inhibition of human PDGFRbeta at 10 uM using poly[Glu:Tyr] (4:1) as substrate after 120 mins [gamma-33P]-ATP by filtration method; outline: as §4
[23] = target: T2, Macrophage colony-stimulating factor 1 receptor; test: Inhibition of human CSF1R using poly[Glu:Tyr] (4:1) as substrate after 120 mins in presence of 1 uM [gamma-33P]-ATP by filtration method; outline: as §6
[24] = target: Tyrosine-protein kinase Lck (Homo sapiens) (UniProt P06239); test: Inhibition of human LCK at 10 uM using poly[Glu:Tyr] (4:1) as substrate after 120 mins [gamma-33P]-ATP by filtration method; outline: as §4
[25] = target: Platelet-derived growth factor receptor alpha (Homo sapiens) (UniProt P16234); test: Inhibition of human PDGFRalpha at 10 uM using poly[Glu:Tyr] (4:1) as substrate after 120 mins [gamma-33P]-ATP by filtration method; outline: as §4
[26] = target: Serine/threonine-protein kinase pim-1 (Homo sapiens) (UniProt P11309); test: Inhibition of human PIM1 at 10 uM using KKRNRTLTK as substrate after 120 mins [gamma-33P]-ATP by filtration method; outline: as §4
Serine/threonine-protein kinase pim-1 (Homo sapiens), sequence (P11309 whole entry, looked up, the tested form may be a part): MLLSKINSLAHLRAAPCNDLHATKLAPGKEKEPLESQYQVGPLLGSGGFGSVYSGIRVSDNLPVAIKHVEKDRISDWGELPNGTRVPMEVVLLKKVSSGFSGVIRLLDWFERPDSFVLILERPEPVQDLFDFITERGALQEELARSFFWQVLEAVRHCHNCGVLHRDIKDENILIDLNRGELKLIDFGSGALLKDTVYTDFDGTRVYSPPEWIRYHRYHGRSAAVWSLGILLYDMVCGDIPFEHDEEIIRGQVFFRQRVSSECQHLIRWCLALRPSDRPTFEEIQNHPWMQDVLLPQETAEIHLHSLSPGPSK

[27] = target: T1, Death-associated protein kinase 1; test: Inhibition of human DAPK1 (1 to 363 residues) using KKLNRTLSFAEPG as substrate after 120 mins in presence of 1 uM [gamma-33P]-ATP by filtration method; outline: as §5
Target sequence in this assay (P53355 whole entry): as the sequence (P53355 whole entry, looked up) above

[28] = Effective permeability of the compound at 12.5 uM after 4 hrs by PAMPA; assay type: ADME; conditions: read-out: Peff
Outline: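 BBB-PAMPA lipid membrane permeability was measured as effective permeability Pe (10^-6 cm/sec), with compound tested at 12.5 μM. Results are means ± SD of three independent experiments.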

[29] = target: Leucine-rich repeat serine/threonine-protein kinase 2 (Homo sapiens) (UniProt Q5S007); test: Inhibition of human LRRK2 at 10 uM using RLGRDKYKTLRQIRQ as substrate after 120 mins [gamma-33P]-ATP by filtration method; outline: as §4
[30] = target: Death-associated protein kinase 3 (Homo sapiens) (UniProt O43293); test: Inhibition of human DAPK3 at 10 uM using KKLNRTLSFAEPG as substrate after 120 mins [gamma-33P]-ATP by filtration method; outline: as §4
Death-associated protein kinase 3 (Homo sapiens), sequence (O43293 whole entry, looked up): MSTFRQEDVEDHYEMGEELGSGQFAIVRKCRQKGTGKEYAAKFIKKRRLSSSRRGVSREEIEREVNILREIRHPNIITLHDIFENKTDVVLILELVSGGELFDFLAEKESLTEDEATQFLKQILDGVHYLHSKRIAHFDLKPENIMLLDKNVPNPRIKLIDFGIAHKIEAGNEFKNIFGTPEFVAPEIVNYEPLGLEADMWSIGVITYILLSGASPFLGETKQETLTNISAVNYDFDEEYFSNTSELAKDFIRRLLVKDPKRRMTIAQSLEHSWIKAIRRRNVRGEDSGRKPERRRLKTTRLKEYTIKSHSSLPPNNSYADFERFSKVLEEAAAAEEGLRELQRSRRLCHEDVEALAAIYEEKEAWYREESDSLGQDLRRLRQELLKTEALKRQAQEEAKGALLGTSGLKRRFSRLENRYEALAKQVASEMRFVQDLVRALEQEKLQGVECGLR

[31] = target: Voltage-gated inwardly rectifying potassium channel KCNH2 (Homo sapiens, UniProt Q12809); test: Inhibition of red tracer binding to human ERG expressed in membranes preincubated for 10 to 15 mins followed by tracer addition measured after 3 hrs by fluorescence polarization assay

COc1ccc(Oc2nc(Nc3ccc(N4CCOCC4)cc3)ncc2NC(=O)c2cc(OC)cc(OC)c2)cc1
inhibition [1]: Active
inhibition [2]: inactive
pIC50 [3]: 6.92
inhibition [4]: 66%
inhibition [5]: 95.3%
inhibition (BV-2): inactive
pIC50 [6]: 5.56

COc1ccc(Oc2nc(Nc3ccc(N4CCCCC4)nc3)ncc2NC(N)=O)cc1
inhibition [7]: 31.7%
inhibition [5]: 28.4%

COc1ccc(Oc2nc(Nc3ccc(F)cc3)ncc2NC(N)=O)cc1
inhibition [7]: 17.1%
inhibition [5]: 21%

COc1ccc(Oc2nc(Nc3ccc(N4CCOCC4)nc3)ncc2NC(N)=O)cc1
inhibition [7]: 19.7%
inhibition [5]: 35.4%

COc1ccc(Oc2nc(Nc3ccc(N4CCOCC4)cc3)ncc2NC(=O)c2cccc(OC)c2)cc1
inhibition [1]: Active
inhibition [7]: 75.1%
pIC50 [3]: 6.11
inhibition [5]: 91.8%
pIC50 [6]: 5.13

COc1ccc(Oc2nc(Nc3ccc(N4CCCCC4)nc3)ncc2NC(=O)c2cc(OC)cc(OC)c2)cc1
inhibition [1]: Active
inhibition [7]: 67.3%
pIC50 [3]: 5.76
inhibition [5]: 76%
pIC50 [6]: 5.57

NC(=O)Nc1cnc(Nc2ccc(N3CCOCC3)cc2)nc1Oc1ccc(C(F)(F)F)cc1
inhibition [4]: 44.9%
inhibition [8]: inactive
inhibition [5]: 59.6%
pIC50 [6]: 4.84

COc1ccc(Oc2nc(Nc3ccc(F)cc3)ncc2NC(=O)c2cc(OC)cc(OC)c2)cc1
inhibition [1]: Active
inhibition [2]: inactive
inhibition [7]: 65%
inhibition [5]: 35.2%
pIC50 [6]: 5.37

COc1ccc(Oc2nc(Nc3ccc(N4CCOCC4)cc3)ncc2NC(N)=O)cc1
pIC50 [3]: 5.35
inhibition [4]: 10.8%
inhibition [5]: 65%

CC(=O)[C@H]1CC[C@H]2[C@@H]3CCC4=CC(=O)CC[C@]4(C)[C@H]3CC[C@]12C [PROGESTERONE]
Papp at 4 h, 50 µM [9]: 33.3 ×10⁻⁶ cm/s

COc1ccc(Oc2nc(Nc3ccc(N4CCOCC4)cc3)ncc2NC(=O)c2cccc(C(F)(F)F)c2)cc1
pIC50 [3]: 5.31
inhibition [4]: 69.7%
inhibition [8]: inactive
inhibition [5]: 74.7%
pIC50 [6]: 5.58

COc1cccc(Oc2nc(Nc3ccc(N4CCOCC4)cc3)ncc2NC(N)=O)c1
inhibition [7]: 15.8%
pIC50 [3]: 5.89
inhibition [5]: 77.6%

COc1ccc(Oc2nc(Nc3ccc(N4CCOCC4)nc3)ncc2NC(=O)c2cc(OC)cc(OC)c2)cc1
inhibition [10]: inactive
inhibition [1]: Active
viability at 24 h, 10 µM [11]: > 92%
pIC50 [12]: 6.04
inhibition [13]: Active
pKi [14]: 6.24
pIC50 [15]: 6.56
inhibition [16]: inactive
inhibition [17]: inactive
inhibition [2]: Active
inhibition [7]: 66.2%
pIC50 [3]: 6.82
inhibition [18]: Active
pKi [19]: 6.89
inhibition [20]: 100%
pIC50 [21]: 5.30
inhibition [22]: inactive
pIC50 [23]: 7.16
inhibition [24]: Active
inhibition [25]: inactive
inhibition [26]: inactive
pIC50 [27]: 5.54
inhibition [5]: 77.9%
Papp at 4 h, 12.5 µM [28]: 57 ×10⁻⁶ cm/s
inhibition [29]: inactive
inhibition at 10 µM (BV-2): 55%
pIC50 [6]: 5.90
inhibition [30]: inactive
pIC50 [31]: 4.77
